Assays:
C8166 = test: Inhibitory concentration against cell culture of Human T-cell line c8166 infected with HIV-1 IIIB strain was determined; assay type: functional, cell-based
[1] = molecular target: Human immunodeficiency virus type 1 reverse transcriptase (Human immunodeficiency virus 1, UniProt Q72547, E138K); test: Inhibitory concentration against mutant reverse transcriptase of E138K was determined which is in turn resistant to TSAO
Summary of the method: (§1)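 The enzyme was either p66/p51 heterodimer purified to near homogeneity or crude E. coli lysate containing the mutant RT. Inhibitory concentration was measured in an RT enzyme assay.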

[2] = molecular target: Human immunodeficiency virus type 1 reverse transcriptase (Human immunodeficiency virus 1, UniProt Q72547); test: Inhibitory concentration against HIV-1 wild type Reverse transcriptase (RT)
[3] = molecular target: Human immunodeficiency virus type 1 reverse transcriptase (Human immunodeficiency virus 1, UniProt Q72547, K103N); test: Inhibitory concentration against mutant reverse transcriptase of K103N was determined which is in turn resistant to pyridinones; summary of the method: as §1
[4] = molecular target: Human immunodeficiency virus type 1 reverse transcriptase (Human immunodeficiency virus 1, UniProt Q72547, L100I); test: Inhibitory concentration against mutant reverse transcriptase of L100I was determined which is in turn resistant TIBO; summary of the method: as §1
[5] = molecular target: Human immunodeficiency virus type 1 reverse transcriptase (Human immunodeficiency virus 1, UniProt Q72547, P236L); test: Inhibitory concentration against mutant reverse transcriptase of P236L was determined which is in turn resistant to BHAP; summary of the method: as §1
[6] = molecular target: Human immunodeficiency virus type 1 reverse transcriptase (Human immunodeficiency virus 1, UniProt Q72547, Y181C); test: Inhibitory activity against HIV-1 Y181C Reverse transcriptase (RT); summary of the method: as §1

SMILES	IC50 [2] [nM]	IC50 [6] [nM]	other results
CCN1c2ncccc2C(=O)N(C)c2ccc(-c3ccc(N)nc3)nc21	50	260	IC50 (C8166): 240 nM; IC50 [1]: 20 nM; IC50 [3]: 410 nM; IC50 [4]: 240 nM; IC50 [5]: 40 nM
CCN1c2ncccc2C(=O)N(C)c2ccc(-c3ccc(O)nc3)nc21	1100	> 1000	
CCN1c2ncccc2C(=O)Nc2c(C)cc(Cl)nc21	10	800	
CN1C(=O)c2cccnc2N(C2CC2)c2nc(-c3cn[nH]c3)ccc21	60	50	IC50 (C8166): 120 nM; IC50 [1]: 460 nM; IC50 [3]: 420 nM; IC50 [4]: 1500 nM; IC50 [5]: 340 nM
COc1ccc2c(n1)N(C1CC1)c1ncccc1C(=O)N2C	120	1100	
CCN1c2ncccc2C(=O)N(C)c2ccc(/C=C/C(N)=O)nc21	250	2400	
CCN1c2ncccc2C(=O)N(C)c2ccc(-c3ccc(O)cc3)nc21	70	270	IC50 (C8166): 300 nM; IC50 [1]: 60 nM; IC50 [3]: 10 nM; IC50 [4]: 500 nM; IC50 [5]: 1 nM
CCN1c2ncccc2C(=O)N(C)c2ccc(-c3ccc(N)cc3)nc21	40	120	IC50 (C8166): 550 nM; IC50 [1]: 60 nM; IC50 [3]: 260 nM; IC50 [4]: 570 nM; IC50 [5]: 260 nM
CCN1c2ncccc2C(=O)N(C)c2ccc(-c3cccc(OC)c3)nc21	150	210	
CCN1c2ncccc2C(=O)N(C)c2ccc(N3CCCC3)nc21	20	3800	
CCNc1ccc2c(n1)N(CC)c1ncccc1C(=O)N2C	230	1300	
CN1C(=O)c2cccnc2N(C2CC2)c2nc(Br)ccc21	30	2100	
CCN1c2ncccc2C(=O)N(C)c2ccc(-c3cc[nH]n3)nc21	390	290	
CCN1c2ncccc2C(=O)N(C)c2ccc(-c3ccco3)nc21	110	160	
CCN1c2ncccc2C(=O)N(C)c2ccc(-c3cccc(O)c3)nc21	100	180	
CCN1c2ncccc2C(=O)Nc2c(C)cc(N(C)CCO)nc21	10	> 1000	
CCN1c2ncccc2C(=O)N(C)c2ccc(/C=C/C(=O)OC)nc21	180	670	
CCN1c2ncccc2C(=O)N(C)c2ccc(-c3ccc(OC)cc3)nc21	1400	3200	
CN1C(=O)c2cccnc2N(C2CC2)c2nc(Cl)ccc21		920	
CCN1c2ncccc2C(=O)Nc2c(C)cc(N3CCC(O)C3)nc21 (stereo unspecified)	40	> 1000	
CCN1c2ncccc2C(=O)N(C)c2ccc(N3CC=CC3)nc21	30	640	
CCN1c2ncccc2C(=O)N(C)c2ccc(-n3cccn3)nc21	310	560	
CCN1c2ncccc2C(=O)Nc2c(C)cc(C(C)C)nc21	1000	> 1000	

SMILES	IC50 [2] [nM]	IC50 [6] [nM]	other results
CCN1c2ncccc2C(=O)N(C)c2ccc(-c3ccccc3OC)nc21	820	2500	
CCN1c2ncccc2C(=O)N(C)c2ccc(-c3cccs3)nc21	140	420	
CCN1c2ncccc2C(=O)Nc2c(C)cc(F)nc21	20	850	
CCN1c2ncccc2C(=O)N(C)c2ccc(-c3cn[nH]c3)nc21	20	60	IC50 (C8166): 40 nM; IC50 [1]: 50 nM; IC50 [3]: 80 nM; IC50 [4]: 2500 nM; IC50 [5]: 130 nM
CCN1c2ncccc2C(=O)N(C)c2ccc(-c3ccc(OC)nc3)nc21	1200	3000	
CCN1c2ncccc2C(=O)N(C)c2ccc(N3CCOCC3)nc21	400	> 1000	
CCN1c2ncccc2C(=O)N(C)c2ccc(N(C)C)nc21	70	770	
CCN1c2ncccc2C(=O)N(C)c2ccc(OC)nc21	40	600	
CN1C(=O)c2cccnc2N(C2CC2)c2nc(-c3cccnc3)ccc21	180	440	
CCN1c2ncccc2C(=O)N(C)c2ccc(=O)[nH]c21	470	> 1000	
CCN1c2ncccc2C(=O)N(C)c2ccc(-c3ccsc3)nc21	100	300	
Cc1cc(C)c2c(n1)N(C1CC1)c1ncccc1C(=O)N2	70	1200	
CCN1c2ncccc2C(=O)N(C)c2ccc(C)nc21	120	1200	
CCN1c2ncccc2C(=O)N(C)c2ccc(Cl)nc21	80	210	IC50 (C8166): 160 nM; IC50 [1]: 120 nM; IC50 [3]: 1100 nM; IC50 [5]: 20 nM
CCN1c2ncccc2C(=O)Nc2c(C)cc(NCCO)nc21	90	> 1000	
CCN1c2ncccc2C(=O)N(C)c2ccc(-c3ncco3)nc21	220	820	
CCN1c2ncccc2C(=O)N(C)c2ccc(NC)nc21	190	710	
CCN1c2ncccc2C(=O)Nc2c(C)cc(C)nc21	20	> 1000	
CCN1c2ncccc2C(=O)N(C)c2ccc(-c3ccccn3)nc21	180	1600	
Cc1cc(Cl)nc2c1NC(=O)c1cccnc1N2C1CC1	20	780	
CCN1c2ncccc2C(=O)Nc2c(C)cc(NCCCO)nc21	90	> 1000	
CCN1c2ncccc2C(=O)N(C)c2ccc(-c3cccc(N)c3)nc21		560	
CCN1c2ncccc2C(=O)Nc2c(C)cc(C(C)(C)C)nc21	> 1000	> 1000	

SMILES	IC50 [2] [nM]	IC50 [6] [nM]	other results
C#Cc1ccc2c(n1)N(CC)c1ncccc1C(=O)N2C	140	420	
CCN1c2ncccc2C(=O)N(C)c2ccc(-c3ccoc3)nc21	40	110	
C/C=C/Nc1ccc2c(n1)N(CC)c1ncccc1C(=O)N2C	390	> 1000	
CN1C(=O)c2cccnc2N(C2CC2)c2nc(-c3ccncc3)ccc21	150	320	
CCN1c2ncccc2C(=O)N(C)c2ccc(N)nc21	> 1000	> 1000	
CCN1c2ncccc2C(=O)Nc2c(C)cc(SC)nc21	20	> 1000	
CCN1c2ncccc2C(=O)N(C)c2ccc(-c3ncc[nH]3)nc21	130	190	
CCN1c2ncccc2C(=O)N(C)c2ccc(-c3cnco3)nc21	110	560	
CCN1c2ncccc2C(=O)N(C)c2ccc(-c3nccs3)nc21	100	240	
CCN1c2ncccc2C(=O)N(C)c2ccc(-c3ccc[nH]3)nc21	70	70	
CCN1c2ncccc2C(=O)N(C)c2ccc(N3CCCCC3)nc21	300	> 1000	
CCN1c2ncccc2C(=O)N(C)c2ccc(-c3cnc[nH]3)nc21	3700	740	
CCN1c2ncccc2C(=O)N(C)c2ccc(-c3cncs3)nc21	380	1100	
CCc1cc(C)c2c(n1)N(CC)c1ncccc1C(=O)N2	90	1700	
CCN1c2ncccc2C(=O)N(C)c2ccc(-c3ccccc3)nc21	230	1400	
CCN1c2ncccc2C(=O)N(C)c2cccnc21		2200	
CCN1c2ncccc2C(=O)Nc2c(C)ccnc21	40	1800	
CN1C(=O)c2cccnc2N(C2CC2)c2nc(-c3cc[nH]c3)ccc21	50	60	
CCN1c2ncccc2C(=O)N(C)c2ccc(-n3cccc3)nc21	90	210	
CCN1c2ncccc2C(=O)Nc2c(C)cc(N3CCSCC3)nc21	150	> 1000	
CCN1c2ncccc2C(=O)N(C)c2ccc(-c3cc[nH]c3)nc21	30	40	IC50 (C8166): 40 nM; IC50 [1]: 70 nM; IC50 [3]: 50 nM; IC50 [4]: 410 nM; IC50 [5]: 130 nM
Cc1ccnc2c1NC(=O)c1cccnc1N2C1CC1 [NEVIRAPINE]			IC50 (C8166): 40 nM
